In assay [1] the target is TGF-beta receptor type-2 (Homo sapiens) (UniProt P37173). Nature of the assay: Competitive binding affinity to TGFBR2 (unknown origin) at 10 uM in presence of ATP relative to control.
Assay [2] has as its target T1, NUAK family SNF1-like kinase 1 (Homo sapiens) (UniProt O60285).
T1 sequence (whole entry): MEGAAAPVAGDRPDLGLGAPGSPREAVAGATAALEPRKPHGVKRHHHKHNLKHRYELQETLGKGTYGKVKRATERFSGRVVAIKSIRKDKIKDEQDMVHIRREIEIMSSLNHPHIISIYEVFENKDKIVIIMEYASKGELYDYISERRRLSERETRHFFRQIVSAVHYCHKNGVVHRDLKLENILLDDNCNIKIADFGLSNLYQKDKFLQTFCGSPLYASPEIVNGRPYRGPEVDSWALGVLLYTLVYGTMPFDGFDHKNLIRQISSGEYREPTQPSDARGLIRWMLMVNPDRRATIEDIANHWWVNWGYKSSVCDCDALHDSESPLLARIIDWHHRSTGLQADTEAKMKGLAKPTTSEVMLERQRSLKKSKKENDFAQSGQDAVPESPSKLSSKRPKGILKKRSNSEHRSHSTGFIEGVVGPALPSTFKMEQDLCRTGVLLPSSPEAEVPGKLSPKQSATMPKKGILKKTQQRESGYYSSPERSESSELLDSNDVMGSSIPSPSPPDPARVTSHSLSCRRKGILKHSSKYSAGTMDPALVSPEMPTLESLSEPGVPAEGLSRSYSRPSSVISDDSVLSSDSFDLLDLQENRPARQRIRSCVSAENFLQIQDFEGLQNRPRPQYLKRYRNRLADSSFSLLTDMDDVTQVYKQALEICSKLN
Nature of the assay: Competitive binding affinity to ARK5 (unknown origin) at 10 uM in presence of ATP relative to control.

Assay [3] deals with Tyrosine-protein kinase ABL1 (Homo sapiens), P00519 [H396P]. The assay can be described thus: Competitive binding affinity to ABL1 H396P mutant (unknown origin) at 10 uM in presence of ATP relative to control.
For assay [4], the target named is T2, Casein kinase I isoform alpha-like (Homo sapiens) (UniProt Q8N752).
T2 sequence (whole entry): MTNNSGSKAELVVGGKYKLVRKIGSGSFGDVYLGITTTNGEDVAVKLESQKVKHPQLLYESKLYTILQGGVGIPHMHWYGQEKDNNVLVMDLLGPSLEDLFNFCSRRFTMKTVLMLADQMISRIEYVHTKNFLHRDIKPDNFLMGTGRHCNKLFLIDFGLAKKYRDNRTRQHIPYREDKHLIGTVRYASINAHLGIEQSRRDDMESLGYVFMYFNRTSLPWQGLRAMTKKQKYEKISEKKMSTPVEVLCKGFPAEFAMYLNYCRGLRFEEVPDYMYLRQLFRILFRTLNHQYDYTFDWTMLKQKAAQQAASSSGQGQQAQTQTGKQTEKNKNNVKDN
Nature of the assay: Competitive binding affinity to CSNK1A1L (unknown origin) at 10 uM in presence of ATP relative to control.

Assay [5] concerns the target Protein kinase C eta type (Homo sapiens) (UniProt P24723). Nature of the assay: Competitive binding affinity to PRKCH (unknown origin) at 10 uM in presence of ATP relative to control.
The target of assay [6] is Serine/threonine-protein kinase 38-like (Homo sapiens) (UniProt Q9Y2H1). The assay can be described thus: Competitive binding affinity to NDR2 (unknown origin) at 10 uM in presence of ATP relative to control. An outline of the steps: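 In vitro ATP-site competition binding assay across a diverse panel of 128 kinases, with compound tested at a single concentration. Kinase selectivity scores (S15) were calculated from the panel profiles.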

The target in assay [7] is Serine/threonine-protein kinase pim-1 (Homo sapiens) (UniProt P11309). Nature of the assay: Competitive binding affinity to PIM1 (unknown origin) at 10 uM in presence of ATP relative to control.
Assay [8] addresses T3, Tyrosine-protein kinase JAK3 (Homo sapiens) (UniProt P52333).
T3 sequence (whole entry): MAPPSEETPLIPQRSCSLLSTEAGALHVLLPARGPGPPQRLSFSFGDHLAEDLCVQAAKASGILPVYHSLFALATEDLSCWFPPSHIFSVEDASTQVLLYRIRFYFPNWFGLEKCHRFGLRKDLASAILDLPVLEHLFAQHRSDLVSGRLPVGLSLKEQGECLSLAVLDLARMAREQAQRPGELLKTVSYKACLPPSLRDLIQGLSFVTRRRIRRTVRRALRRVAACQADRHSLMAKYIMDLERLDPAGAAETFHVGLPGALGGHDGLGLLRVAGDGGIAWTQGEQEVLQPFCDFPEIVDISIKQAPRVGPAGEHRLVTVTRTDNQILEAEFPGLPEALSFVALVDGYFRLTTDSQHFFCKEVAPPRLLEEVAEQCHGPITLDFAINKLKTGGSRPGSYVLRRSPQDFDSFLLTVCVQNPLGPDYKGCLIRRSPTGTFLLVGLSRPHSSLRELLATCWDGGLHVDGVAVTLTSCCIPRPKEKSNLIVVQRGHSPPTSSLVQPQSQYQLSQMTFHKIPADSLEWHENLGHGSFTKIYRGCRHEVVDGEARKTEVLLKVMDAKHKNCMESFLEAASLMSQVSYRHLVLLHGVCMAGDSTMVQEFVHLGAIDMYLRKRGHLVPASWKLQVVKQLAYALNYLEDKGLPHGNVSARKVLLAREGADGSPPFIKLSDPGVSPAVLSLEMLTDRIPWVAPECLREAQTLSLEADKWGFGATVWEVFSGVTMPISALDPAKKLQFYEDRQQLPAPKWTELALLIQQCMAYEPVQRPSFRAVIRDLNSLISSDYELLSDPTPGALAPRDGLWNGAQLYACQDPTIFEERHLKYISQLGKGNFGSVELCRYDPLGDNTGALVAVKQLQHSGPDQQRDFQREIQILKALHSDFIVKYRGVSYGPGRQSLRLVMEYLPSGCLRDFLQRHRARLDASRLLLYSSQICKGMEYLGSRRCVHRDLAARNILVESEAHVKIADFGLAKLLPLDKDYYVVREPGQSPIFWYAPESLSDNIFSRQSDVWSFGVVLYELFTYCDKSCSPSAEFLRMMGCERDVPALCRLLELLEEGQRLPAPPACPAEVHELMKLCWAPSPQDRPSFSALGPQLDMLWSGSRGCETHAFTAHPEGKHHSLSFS
Nature of the assay: Competitive binding affinity to JAK3 kinase domain 2 (unknown origin) at 10 uM in presence of ATP relative to control.

Assay [9] has as its target Protein kinase C delta type (Homo sapiens) (UniProt Q05655). Nature of the assay: Competitive binding affinity to PRKCD (unknown origin) at 10 uM in presence of ATP relative to control.
Assay [10] has as its target Vascular endothelial growth factor receptor 1 (Homo sapiens) (UniProt P17948). The assay can be described thus: Competitive binding affinity to FLT1 (unknown origin) at 10 uM in presence of ATP relative to control.
The subject of assay [11] is Tyrosine-protein kinase ABL1 (Homo sapiens), P00519 [Q252H]. The assay can be described thus: Competitive binding affinity to ABL1 Q252H mutant (unknown origin) at 10 uM in presence of ATP relative to control.

Each structure is given as a SMILES string. Some results are limits rather than exact numbers.

The inhibition is how much of the control response was suppressed.

`O[C@H]1CC[C@H](Nc2nccc(-n3ccc4ccccc43)n2)CC1`: the inhibition was below 50% in assay [1]; below 50% in assay [2]; below 50% in assay [3]; 74% in assay [4]; below 50% in assay [5]; below 50% in [6]. Besides, the inhibition in assay [7] is 76%; in assay [8] it was below 50%; in [9], below 50%; in [10], below 50%; in [11] it was below 50%.
`O[C@H]1CC[C@H](Nc2nccc(-n3nnc4ccccc43)n2)CC1`: the inhibition is 96% in [1]; 72% in [2]; below 50% in assay [3]; 100% in assay [4]; below 50% in assay [5]; below 50% in assay [6]. The inhibition was 87% in [7]; below 50% in [8]; below 50% in [9]; 82% in [10]; 74% in assay [11].
For `O[C@H]1CC[C@H](Nc2nccc(-n3ncc4ccccc43)n2)CC1`, the inhibition in assay [1] was below 50%; in [2], 74%; in [3], below 50%; in assay [4], 91%; in [5], below 50%; in assay [6], below 50%. The inhibition is 96% in assay [7]; below 50% in assay [8]; below 50% in assay [9]; 71% in assay [10]; below 50% in assay [11].
`O[C@H]1CC[C@H](Nc2nccc(-c3n[nH]c4ccccc34)n2)CC1`: the inhibition is below 50% in assay [3]; 100% in [4]; below 50% in assay [5]; 72% in assay [6]; 99% in [7]; 95% in assay [10]. Besides, the inhibition in assay [11] is below 50%.

These data come from ChEMBL document CHEMBL2424622, “Development of amino-pyrimidine inhibitors of c-Jun N-terminal kinase (JNK): kinase profiling guided optimization of a 1,2,3-benzotriazole lead” (Bioorg Med Chem Lett, 2013).
